# IMP-1 inh-1: blocks Pseudomonas aeruginosa IMP-1 metallo-beta-lactamase; purified IMP-1, nitrocefin hydrolysis, epi-absorbance fluorescence; inhibition, % at 5.6 µM; 290,000 tested, 0.45% active; AID 1556;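 active = inhibition above the mean plus 3 SD of all compounds in the same screening run, cut at about 4.5% in these data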;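 also: 0% = IMP-1 with DMSO and 100% = DMSO wells lacking enzyme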
#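 System: Purified IMP-1 | Read-out basis: Percent enzyme inhibition | Controls: IMP-1 with DMSO as 0%, enzyme-free DMSO as 100% | Replicates: One well per compound | Doses: 5.6 µM nominal single concentration | Detection: Epi-absorbance fluorescence, 480 nm excitation, 530 nm emission | Incubation: 25 °C, 15 min preincubation, 25 min reaction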
# VIM-2 inh: blocks Pseudomonas aeruginosa VIM-2 metallo-beta-lactamase; 290,000 tested, 0.89% active; inhibition, % at 5.6 µM; purified VIM-2, nitrocefin hydrolysis, epi-absorbance fluorescence;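 active = inhibition above the mean of all tested compounds plus 3 SD, cutoff set per screening run, cut at about 7.5% in these data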;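 also: red hydrolysis product quenches plate fluorescence so inhibitors raise well fluorescence; 0% = enzyme with DMSO and 100% = DMSO without enzyme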
# dFosB act: activators of mouse delta FosB homodimer; P13346; purified delta FosB, TAMRA-CDK5 oligo fluorescence polarization; percent of positive-control signal above neutral wells; activation, % at 25 µM; 340,000 tested, 0.99% active; AID 493131;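 active = mean activation above about 17%, with every replicate also reaching it, limit read from the data, passing the limit was not always enough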
# HTR2A ag: activates the mouse 5-HT2A serotonin receptor; P35363; CHO-K1 mHTR2A beta-arrestin complementation, luminescence; percent of 30 µM serotonin response; activation, % at 7.6 µM; 360,000 tested, 0.66% active; AID 624169;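 active = activation above a run cutoff, the mean activation of all tested compounds plus 3 SD, cut at about 14% in these data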;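 also: 0% = plate median of compound wells and 100% = 30 µM serotonin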
# Target sequence (P35363 whole entry, looked up): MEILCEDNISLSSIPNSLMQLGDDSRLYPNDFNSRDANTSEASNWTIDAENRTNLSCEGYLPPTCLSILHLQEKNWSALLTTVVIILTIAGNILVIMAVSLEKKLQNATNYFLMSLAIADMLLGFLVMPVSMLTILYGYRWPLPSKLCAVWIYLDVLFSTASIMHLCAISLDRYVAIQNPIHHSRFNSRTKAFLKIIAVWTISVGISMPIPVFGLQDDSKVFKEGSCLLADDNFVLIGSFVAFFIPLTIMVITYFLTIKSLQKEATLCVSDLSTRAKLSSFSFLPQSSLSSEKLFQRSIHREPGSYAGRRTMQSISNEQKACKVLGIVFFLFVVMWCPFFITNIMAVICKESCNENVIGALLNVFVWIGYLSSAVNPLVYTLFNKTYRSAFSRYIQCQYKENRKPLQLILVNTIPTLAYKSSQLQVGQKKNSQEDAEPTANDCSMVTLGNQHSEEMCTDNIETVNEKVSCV
# IMP-1 inh-2: blocks IMP-1 metallo-beta-lactamase in VIM-2 selectivity screen; shares compounds with VIM-2 inh; purified IMP-1, nitrocefin hydrolysis, epi-absorbance fluorescence; inhibition, % at 5.6 µM; 1,300 tested, under 10 active; call rule not given here;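 also: 0% = enzyme with vehicle and 100% = vehicle without enzyme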
# VIM-2 FRET ctr: inhibits VIM-2 in FRET assay to exclude epi-absorbance artifacts; 1,300 tested, 23% active; inhibition, % at 5.6 µM; purified VIM-2, CCF2 FRET substrate hydrolysis; AID 1857; shares compounds with VIM-2 inh;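 active = inhibition above the mean of all tested compounds plus 3 SD, cut at about 19% in these data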;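 also: 0% = VIM-2 plus DMSO and 100% = no enzyme wells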
# TEM-1 inh: TEM-1 inhibition, counter-screen for VIM-2 inhibitors; shares compounds with VIM-2 inh; Purified TEM-1, nitrocefin hydrolysis, epi-absorbance fluorescence; inhibition, % at 5.6 µM; 1,300 tested, 3% active; AID 1866;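 active = inhibition above that campaign's mean inhibition plus 3 SD, cut at about 0.46% in these data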;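 also: 0% = TEM-1 with DMSO and 100% = TEM-1 with 100 µM potassium clavulanate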
# VIM-2 confirm 2: confirmation of P. aeruginosa VIM-2 metallo-beta-lactamase inhibitors; purified VIM-2, nitrocefin hydrolysis, epi-absorbance; shares compounds with VIM-2 inh; 1,300 tested, 96% active; inhibition, % at 5.6 µM;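 active = inhibition of the VIM-2 beta-lactamase enzyme above about 11% from the earlier first-round screen, limit read from the data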;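 also: 0% = VIM-2 with DMSO and 100% = buffer wells without enzyme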
# Numbers without * were called inactive; x = not tested or not shown. Compounds with a hit are over-represented: about 2.5% of the library has one in this group of screens.
SMILES,IMP-1 inh-1,VIM-2 inh,dFosB act,HTR2A ag,IMP-1 inh-2,VIM-2 FRET ctr,TEM-1 inh,VIM-2 confirm 2
Cn1c(C(=O)NCCN2CCCCCC2)cc2c(=O)n(C)c3ccccc3c21,-1,19*,-22,6,0,7,-7,29*
O=C(N/N=C/c1ccc2c(c1)OCO2)c1sc2cc(Cl)ccc2c1Cl,-1,-3,-4,1,x,x,x,x
O=C(Nc1c(C(=O)N2CCOCC2)cnn1-c1ccccc1)c1ccccc1,-2,0,4,5,x,x,x,x
Cn1/c(=N/NC(=O)c2ccccc2F)sc2ccccc21,-7,-4,-1,2,x,x,x,x
CN1CCN(C(=O)CSc2nc(-c3cccs3)ccc2C#N)CC1,-2,28*,-15,-1,-3,4,-7,50*
Cc1c(CC(=O)O)c(=O)oc2c(C)c3occ(-c4ccc(F)cc4)c3cc12,2,15*,-32,0,1,5,-12,25*
CCN1C(=O)/C(=C2\SC(N3CCOCC3)=NC2=O)c2ccccc21,-1,15*,-3,4,-2,-1,-7,24*
CC(=O)c1ccc(NC(=O)Cn2cnc(S(=O)(=O)N3CCOCC3)c2)cc1,-1,-5,3,1,x,x,x,x
C=CCSc1nc2c(C(=O)OCC)nnn2c2ccccc12,-3,28*,-52,-4,-4,-4,-11,39*
O=C(COc1ccc2c(-c3ccccc3)cc(=O)oc2c1)NCCCn1ccnc1,0,3,-8,-1,x,x,x,x
CC1(OC(=O)C2CCCC2)C(=O)C=C2C=C(c3ccsc3)N(c3ccccc3)C=C2C1=O (stereo not drawn),x,x,-1,1,x,x,x,x
Cc1cccc(Nc2c3c(nc4ccccc24)CCC3)c1,-4,7,-6,-11,x,x,x,x
Cn1c(C(=O)NCCCN2CCOCC2)cc2c(=O)n(C)c3ccccc3c21,-3,18*,-18,6,-3,-2,-4,28*
COc1ccc(-c2nnc3sc(CCN4C(=O)c5ccccc5C4=O)nn23)cc1,-2,18*,-14,-1,-2,-3,-3,4
CC1CN(Cc2c(O)ccc3c2oc(=O)c2ccccc23)CC(C)O1 (stereo not drawn),-2,14*,-7,-11,-2,-16,-7,29*
O=[N+]([O-])c1ccc(O)c(-c2nn[nH]n2)c1,-1,-4,1,-1,x,x,x,x
Cc1oc2c(C)c3oc(=O)c(CCC(=O)NCCCn4ccnc4)c(C)c3cc2c1C,1,24*,4,-3,-2,-10,-8,30*
COc1cc(NC(=O)c2ccc(Br)cc2)c(OC)cc1NC(=O)c1ccccc1,2,-3,3,6,x,x,x,x
CCC(=O)N1N=C(c2ccc(NS(=O)(=O)c3ccccc3)cc2)CC1c1ccco1 (stereo not drawn),x,x,-14,1,x,x,x,x
O=C(CSc1nnc(NC(=O)c2ccccc2F)s1)NCC1CCCO1 (stereo not drawn),-2,15*,-1,1,-3,28*,-7,17*
O=C(NCc1ccc2[nH]c3c(c2c1)CCCC3)c1ccc(S(=O)(=O)N2CCOCC2)cc1,2,14*,-15,-6,0,28*,-3,23*
CCN(CC)CCCNC(=O)c1cc2c(Cl)nc3ccccc3c2s1,-1,22*,-69,-2,-2,6,-6,32*
Cc1ccc(S(=O)(=O)Nc2ccc3c(c2)nc2n3CCN(Cc3ccccc3)C2)cc1,-6,-3,5,-1,x,x,x,x
CCCn1c(SCC(=O)c2ccc3c(c2)NC(=O)CO3)nc2ccccc21,-1,-3,8,8,x,x,x,x
CCN1CCN(c2ccc(NC(=O)c3ccc(Cl)c(N4CCCC4=O)c3)cc2)CC1,-4,26*,-8,5,-2,-1,-5,42*
SMILES,IMP-1 inh-1,VIM-2 inh,dFosB act,HTR2A ag,IMP-1 inh-2,VIM-2 FRET ctr,TEM-1 inh,VIM-2 confirm 2
COc1ccc(Cc2nc3ccc(C(=O)NCc4ncc(C)[nH]4)cc3o2)cc1OC,-2,38*,-6,-3,-3,-12,-6,50*
CCc1n[nH]c(=S)n1/N=C/C(C)=C\c1ccccc1,-2,57*,-15,-3,-4,83*,-10,70*
CCOC(=O)c1c(-c2ccccc2)oc2ccc(OCC(O)CNCCN(C)C)cc12 (stereo not drawn),1,25*,-15,-6,-3,20*,-6,38*
Cc1ccc(-c2nc(N3CCN(C)CC3)c3ccccc3n2)cc1,-2,0,-24,-11,x,x,x,x
Cc1ccccc1NS(=O)(=O)c1ccc(C(=O)N2CCCC2)cc1,x,x,-2,7,x,x,x,x
COc1ccc(N2CCN(C(=O)C(Cc3ccccc3)n3cccc3)CC2)cc1 (stereo not drawn),-4,-4,-8,2,x,x,x,x
CCN1CCN(c2ccc(NC(=O)c3cc(OC)c(OC)c(OC)c3)cc2)CC1,-4,24*,-8,-5,-4,-2,-5,38*
NC(=O)c1ccsc1NC(=O)COC(=O)c1cc(=O)[nH]c2ccccc12,x,x,2,7,x,x,x,x
CCOC(=O)/C(=C\c1ccccc1)C(=O)CCN1CCOCC1,x,x,-4,1,x,x,x,x
CCCCc1n[nH]c(=S)n1Cc1ccc(Cl)cc1,-3,15*,1,5,-3,25*,-6,18*
CC1Cc2[nH]c(=S)[nH]c(=O)c2C(c2ccc(F)cc2)O1 (stereo not drawn),x,x,x,-1,x,x,x,x
Cc1c(OCC(=O)NCCCN2CCOCC2)ccc2c(-c3ccccc3)cc(=O)oc12,-2,1,-22,-8,x,x,x,x
CNC(=O)NC(=O)C(C)OC(=O)c1c2c(nc3ccccc13)/C(=C/c1cccs1)CC2 (stereo not drawn),1,0,-10,3,x,x,x,x
COc1ccc(C2=Nn3c(nnc3-c3ccccc3OC)SC2)cc1OC,-1,14*,-13,0,-3,2,-6,27*
COc1ccc(-c2cc(C(F)(F)F)n3nc(C(=O)NCCCn4ccnc4)cc3n2)cc1,-3,29*,-27,0,-2,-13,-6,48*
c1ccc2[nH]c(CN3CCN(c4ncnc5c4oc4ccccc45)CC3)nc2c1,0,15*,-34,-3,-2,-14,-8,27*
Cc1ccc(S(=O)(=O)n2[nH]c(=O)cc2NC(=O)c2cccs2)cc1,0,70*,x,x,-4,91*,-6,84*

# Screening data from PubChem.
